Compounds with a hit are over-represented: about 2.2% of the library has one in this group of screens.
FXN GAA850 act – FXN promoter activators, primary screen, cell-based, luciferase luminescence, HEK293 lucGAA850; HEK293 lucGAA850 FXN promoter luciferase reporter, 24 h; percent of 10 µM SAHA response; activation, % at 6 µM; hit rate 0.56% among 360,000; AID 540364, 2011;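 active = activation above the average of all compounds screened plus 3 SD, cutoff fixed separately per campaign, cut at about 7.5% in these data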;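 note: 0% = DMSO wells and 100% = 10 µM SAHA wells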
V-ATPase pHluor – regulators of yeast V-ATPase proton pumping, primary screen, pHLuorin cytosolic pH fluorescence | S. cerevisiae | hit rate 0.37% among 350,000 | AID 504577, 2011 | response, % at 10 µM; in the data active = response mostly above about 7.3%, no sharp cut-off; inactive = mostly below about 5.4%; note: actives read high
HIV Env fusion – inhibitors of HIV-1 Env-driven cell-cell fusion, primary screen, HeLa-JRFL effector, CEM21 target cells, luciferase | hit rate 1.1% among 360,000 | inhibition, % at 12.3 µM | AID 651610, 2012;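 active = mean replicate inhibition score of at least 50 and every replicate individually at or above 50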;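 note: 0% = plate neutral controls and 100% = maraviroc near 300 nM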
NR2E3 ag-1 – NR2E3 agonists in two-hybrid cells, primary screen, cell-based, luminescence, CHO-S, Gal4-NCOR/VP16-NR2E3 | AID 602229, 2012 | hit rate 0.35% among 360,000 | inhibition of corepressor binding, % at 3.98 µM | luciferase | Photoreceptor-specific nuclear receptor (Homo sapiens), Q9Y5X4;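 active = inhibition above the mean of all tested compounds plus 3 SD, cut at about 70% in these data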;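 note: 0% = DMSO with NR2E3 transfected cells and 100% = cells lacking NR2E3 construct; higher means lower luciferase signal from less NR2E3 corepressor binding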
Target sequence (Q9Y5X4 whole entry, looked up, the tested form may be a part): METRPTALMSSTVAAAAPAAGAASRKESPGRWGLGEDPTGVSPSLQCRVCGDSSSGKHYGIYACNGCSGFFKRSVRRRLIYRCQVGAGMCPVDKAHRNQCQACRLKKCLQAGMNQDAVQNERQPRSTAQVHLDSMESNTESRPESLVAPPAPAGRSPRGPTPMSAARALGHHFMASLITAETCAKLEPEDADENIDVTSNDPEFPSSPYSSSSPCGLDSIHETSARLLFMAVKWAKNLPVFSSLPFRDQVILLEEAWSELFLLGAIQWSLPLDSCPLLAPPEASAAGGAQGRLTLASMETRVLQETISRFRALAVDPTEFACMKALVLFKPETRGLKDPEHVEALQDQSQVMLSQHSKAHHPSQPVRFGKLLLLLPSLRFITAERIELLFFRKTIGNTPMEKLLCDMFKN
GalR3 antag – GalR3 antagonists in HEK293 cells, primary screen, cell-based, fluorescence readout; Galanin receptor type 3 (Homo sapiens), O60755; HEK293 GalR3-CNG cAMP membrane potential fluorescence; galR3 body fused to GalR1 C-terminus; inhibition, % at 3 µM; hit rate 0.44% among 360,000; AID 651719, 2012;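 active = inhibition above the screen-wide average plus 3 SD, cut at about 13% in these data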;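 note: forskolin and galanin both at EC90 stimulate the cells; cAMP rise reported by CNG channel membrane potential dye signal; 0% = forskolin plus galanin with DMSO and 100% = forskolin alone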
NR2E3 ag-2 – inhibitors of NR2E3-RetCOR corepressor binding, primary screen, NR2E3 agonist project, biochemical, TR-FRET, GST-NR2E3, biotin-RetCOR; inhibition of corepressor binding, % at 4.78 µM; 1536-well; Photoreceptor-specific nuclear receptor (Homo sapiens), Q9Y5X4; hit rate 0.12% among 320,000;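 active = percent inhibition above the cutoff of mean plus 3 SD of all tested compounds, set per screening campaign, cut at about 20% in these data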;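 note: 0% = DMSO wells and 100% = biotin wells as full block of FRET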
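Material – GST-tagged NR2E3 plus biotinylated RetCOR corepressor · Quantity – NR2E3 fusion 1.35 nM · Times – 5 h incubation at 4 °C · Medium – pH 7.5 Tris-based buffer · Technique – TR-FRET, Eu(K)-anti-GST donor, streptavidin-D2 acceptor, ex 340, em 617/671 nm · Benchmarks – high control biotin, low control 0.6% DMSO · Format – 1536-well plates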
V-ATPase pH SP – yeast V-ATPase proton pumping modulators, confirmation, S. cerevisiae, pH-sensitive GFP, second cherry-pick | shares compounds with V-ATPase pHluor | S. cerevisiae pHLuorin cytosolic pH, V-ATPase proton transport | hit rate 2% among 980 | response, % at 10 µM; in the data active = response above about 24%;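 note: plate controls were vehicle wells for no effect and positive control wells for full effect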
* marks the source's active call; other numbers are inactive results; [ ] = dose if it differs, or a comment.

`COc1ccc(NC(=O)Nc2ccc3c(c2)C(=O)N([C@H](C)CO)C[C@@H](C)[C@H](CN(C)S(=O)(=O)c2ccc(F)cc2)OCCCC[C@H](C)O3)cc1` gave HIV Env fusion -4[16.7 µM].
Screening CCOC(=O)C1CCN(C(=O)CN(c2cccc(C(F)(F)F)c2)S(C)(=O)=O)CC1 returned FXN GAA850 act 1, V-ATPase pHluor 12*, NR2E3 ag-1 -8, GalR3 antag -2, NR2E3 ag-2 3 and V-ATPase pH SP 1.
Screening CS(=O)(=O)N1CCCC(C(=O)Nc2ccccc2)C1 (stereo not drawn) returned FXN GAA850 act 1, V-ATPase pHluor 12*, HIV Env fusion 2, NR2E3 ag-1 -2, GalR3 antag 3, NR2E3 ag-2 1 and V-ATPase pH SP -1.
For CC(=O)Nc1ccc(S(=O)(=O)NNC(=O)COc2ccc(Cl)cc2Cl)cc1 the results were FXN GAA850 act -2, V-ATPase pHluor 13*, HIV Env fusion -3, NR2E3 ag-1 -22, GalR3 antag -5, NR2E3 ag-2 2 and V-ATPase pH SP 4.
`CCN=C1S/C(=C\c2ccc(O)c(OCC)c2)C(=O)N1CC` gave FXN GAA850 act 3, V-ATPase pHluor 3, HIV Env fusion -27, NR2E3 ag-1 1, GalR3 antag -4 and NR2E3 ag-2 -3.
Screening COC(=O)COc1ccc2c(c1)O/C(=C\c1cccc([N+](=O)[O-])c1)C2=O returned FXN GAA850 act 0, V-ATPase pHluor 13*, HIV Env fusion -6, NR2E3 ag-1 4, GalR3 antag -7, NR2E3 ag-2 -2 and V-ATPase pH SP 3.
For CC1CCCN(CCC(=O)c2ccc(Br)cc2)C1 (stereo not drawn) the results were FXN GAA850 act 0, V-ATPase pHluor 8.8*, NR2E3 ag-1 -34, GalR3 antag -1, NR2E3 ag-2 -2 and V-ATPase pH SP 16.
`CC(c1ccccc1)C1C(C#N)=C(N)OC2=C1C(=O)CC(C)(C)C2` (stereo not drawn) gave FXN GAA850 act 0, V-ATPase pHluor 11*, HIV Env fusion 7, NR2E3 ag-1 0, GalR3 antag -6, NR2E3 ag-2 -1 and V-ATPase pH SP -1.
COC(=O)c1cnc(SCc2ccc(Cl)cc2)n1C was read as FXN GAA850 act 4, V-ATPase pHluor 6.3*, HIV Env fusion 7, NR2E3 ag-1 -38, GalR3 antag -3, NR2E3 ag-2 4 and V-ATPase pH SP 2.
For CCOc1ccc(S(=O)(=O)NCc2ccccn2)cc1 the results were FXN GAA850 act 0, V-ATPase pHluor 1, NR2E3 ag-1 -15, GalR3 antag -1 and NR2E3 ag-2 -3.
Screening CN1CCN(C(=O)C[C@@H]2C[C@H]3c4cc(NS(C)(=O)=O)ccc4O[C@H]3[C@@H](CO)O2)CC1 returned HIV Env fusion 20[16.7 µM].
COc1cccc(CNC(=O)C[C@@H]2C=C[C@H](NC(=O)C3CC3)[C@@H](CO)O2)c1 was read as HIV Env fusion 10[16.7 µM].
`C[C@H]1CN([C@@H](C)CO)C(=O)c2cc(C3=CCCCC3)cnc2O[C@H]1CN(C)C(=O)c1ccc2c(c1)OCO2` gave HIV Env fusion 2[16.7 µM].
For COC(=O)C[C@@H]1C[C@H]2c3cc(NC(=O)NC4CCCC4)ccc3O[C@H]2[C@@H](CO)O1 the results were HIV Env fusion -3[16.7 µM].
`C[C@@H]1CCCCO[C@H](CN(C)Cc2ccc3c(c2)OCO3)[C@H](C)CN([C@@H](C)CO)C(=O)c2cc(NS(=O)(=O)c3ccc(Cl)cc3)ccc2O1` gave HIV Env fusion -38[16.7 µM].
`O=C(NC1CCCCC1)C(c1cccnc1)N(C(=O)CCl)c1ccc(F)cc1` (stereo not drawn) gave FXN GAA850 act -13, V-ATPase pHluor 1, NR2E3 ag-1 -16, GalR3 antag 1 and NR2E3 ag-2 1.

Assay outcomes deposited in PubChem by several laboratories.
